Laboratory results reported in ChEMBL document CHEMBL3132745, “Synthesis and Antimicrobial Activities of His(2-aryl)-Arg and Trp-His(2-aryl) Classes of Dipeptidomimetics” (Medchemcomm, 2014).
Calls of active or inactive are those of the source.

Columns and labels:
Staphylococcus aureus [1] = assay: Antibacterial activity against methicillin-resistant Staphylococcus aureus ATCC 33591 assessed as growth inhibition after 16-20 hrs by CLSI method; assay type: functional, organism-based
Pichia kudriavzevii = assay: Antifungal activity against Candida krusei assessed as growth inhibition; assay type: functional, organism-based
KB = assay: Cytotoxicity against human KB cells assessed as cell viability after 48 hrs by neutral red uptake assay; assay type: cell-based
In short: (§1)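 Neutral red uptake assay on human cancer lines (SK-MEL, KB, BT-549, SK-OV-3) and noncancerous mammalian cells (VERO, LLC-PK1). Highest tested concentration was 10 µg/mL.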

[2] = Selectivity index, ratio of cytotoxicity against pig LLC-PK1 cells to IC50 for Cryptococcus neoformans ATCC 90113; assay type: toxicity, cell-based; settings: read-out: Selectivity Index
Staphylococcus aureus [3] = assay: Antibacterial activity against Staphylococcus aureus ATCC 29213 assessed as growth inhibition after 16-20 hrs by CLSI method; assay type: functional, organism-based
Vero = assay: Cytotoxicity against african green monkey Vero cells assessed as cell viability after 48 hrs by neutral red uptake assay; assay type: cell-based; settings: chlorocebus sabaeus; in short: as §1
Nakaseomyces glabratus = assay: Antifungal activity against Candida glabrata assessed as growth inhibition; assay type: functional, organism-based
Cryptococcus neoformans = assay: Antifungal activity against Cryptococcus neoformans ATCC 90113 assessed as growth inhibition after 70-74 hrs by CLSI method; assay type: functional, organism-based; settings: Cryptococcus neoformans, ATCC 90113; for IC50: read-out: IC50
Aspergillus fumigatus = assay: Antifungal activity against Aspergillus fumigatus assessed as growth inhibition; assay type: functional, organism-based
SK-MEL = assay: Cytotoxicity against human SK-MEL cells assessed as cell viability after 48 hrs by neutral red uptake assay; assay type: cell-based; in short: as §1
[4] = Selectivity index, ratio of cytotoxicity against african green monkey Vero cells to IC50 for Cryptococcus neoformans ATCC 90113; assay type: toxicity, cell-based; settings: read-out: Selectivity Index
Candida albicans = assay: Antifungal activity against Candida albicans assessed as growth inhibition; assay type: functional, organism-based
SK-OV-3 = assay: Cytotoxicity against human SKOV3 cells assessed as cell viability after 48 hrs by neutral red uptake assay; assay type: cell-based; settings: sk-ov-3, 48 h; in short: as §1
[5] = Selectivity index, ratio of cytotoxicity against human KB cells to IC50 for Cryptococcus neoformans ATCC 90113; assay type: toxicity, cell-based; settings: read-out: Selectivity Index
[6] = Selectivity index, ratio of cytotoxicity against human BT549 cells to IC50 for Cryptococcus neoformans ATCC 90113; assay type: toxicity, cell-based, BT-549; settings: read-out: Selectivity Index
[7] = Selectivity index, ratio of cytotoxicity against human SK-MEL cells to IC50 for Cryptococcus neoformans ATCC 90113; assay type: toxicity, cell-based; settings: read-out: Selectivity Index
Escherichia coli = assay: Antibacterial activity against Escherichia coli ATCC 35218 assessed as growth inhibition after 16-20 hrs by CLSI method; assay type: functional, organism-based
BT-549 = assay: Cytotoxicity against human BT549 cells assessed as cell viability after 48 hrs by neutral red uptake assay; assay type: cell-based; settings: bt-549, 48 h; in short: as §1
LLC-PK1 = assay: Cytotoxicity against pig LLC-PK1 cells assessed as cell viability after 48 hrs by neutral red uptake assay; assay type: cell-based, Sus scrofa; settings: llc-pk1, 48 h; in short: as §1
[8] = Selectivity index, ratio of cytotoxicity against human SKOV3 cells to IC50 for Cryptococcus neoformans ATCC 90113; assay type: toxicity, cell-based, SK-OV-3; settings: read-out: Selectivity Index
[9] = Staphylococcus aureus, ATCC 33591
[10] = Staphylococcus aureus, ATCC 33591, read-out: IC50

CC(C)(C)c1ccc(-c2nc(C[C@H](NC(=O)[C@@H](N)Cc3c[nH]c4ccccc34)C(=O)NCc3ccccc3)c[nH]2)cc1
20 µg/mL: MIC (Staphylococcus aureus [3])
> 2.21: selectivity ratio [2] | selectivity ratio [4] | selectivity ratio [5] | selectivity ratio [6] | selectivity ratio [7] | selectivity ratio [8]
10 µg/mL: MFC (Cryptococcus neoformans) | MIC (Cryptococcus neoformans)
> 10 µg/mL: Activity (KB) | Activity (Vero) | Activity (SK-MEL) | Activity (SK-OV-3) | Activity (BT-549) | Activity (LLC-PK1)
Not Active: IC50 (Staphylococcus aureus [1])
inactive: MBC (Staphylococcus aureus [1]) | MIC (Staphylococcus aureus [1]) | growth inhibition (GI) (Pichia kudriavzevii) | MBC (Staphylococcus aureus [3]) | growth inhibition (GI) (Nakaseomyces glabratus) | growth inhibition (GI) (Aspergillus fumigatus) | growth inhibition (GI) (Candida albicans) | growth inhibition (GI) (Escherichia coli)
11.7 µg/mL: IC50 (Staphylococcus aureus [3])
4.53 µg/mL: IC50 (Cryptococcus neoformans)

CC(C)(C)OC(=O)N[C@@H](Cc1c[nH]c(-c2ccc(-c3ccccc3)cc2)n1)C(=O)N[C@@H](CCCNC(=N)N)C(=O)NCc1ccccc1
8.97 µg/mL: IC50 (Staphylococcus aureus [1]; [10])
20 µg/mL: MIC (Staphylococcus aureus [1]; [9])
> 10 µg/mL: Activity (KB) | Activity (Vero) | Activity (SK-MEL) | Activity (SK-OV-3) | Activity (BT-549) | Activity (LLC-PK1)
10 µg/mL: MIC (Staphylococcus aureus [3])
1.09 µg/mL: IC50 (Cryptococcus neoformans)
> 9.2: selectivity ratio [2] | selectivity ratio [4] | selectivity ratio [5] | selectivity ratio [6] | selectivity ratio [7] | selectivity ratio [8]
inactive: MBC (Staphylococcus aureus [1]) | growth inhibition (GI) (Pichia kudriavzevii) | growth inhibition (GI) (Nakaseomyces glabratus) | growth inhibition (GI) (Aspergillus fumigatus) | growth inhibition (GI) (Candida albicans) | growth inhibition (GI) (Escherichia coli)
2.5 µg/mL: MFC (Cryptococcus neoformans) | MIC (Cryptococcus neoformans)
7.3 µg/mL: IC50 (Staphylococcus aureus [3])

N[C@@H](Cc1c[nH]c2ccccc12)C(=O)N[C@@H](Cc1c[nH]c(-c2ccc(-c3ccccc3)cc2)n1)C(=O)NCc1ccccc1
4.31 µg/mL: IC50 (Staphylococcus aureus [1]; [10])
10 µg/mL: MIC (Staphylococcus aureus [1]; [9])
1.25 µg/mL: MFC (Cryptococcus neoformans) | MIC (Cryptococcus neoformans)
> 10 µg/mL: Activity (KB) | Activity (Vero) | Activity (SK-MEL) | Activity (SK-OV-3) | Activity (BT-549) | Activity (LLC-PK1)
2.6 µg/mL: IC50 (Staphylococcus aureus [3])
0.54 µg/mL: IC50 (Cryptococcus neoformans)
20 µg/mL: MBC (Staphylococcus aureus [1]; [9]) | MBC (Staphylococcus aureus [3])
5 µg/mL: MIC (Staphylococcus aureus [3])
inactive: growth inhibition (GI) (Pichia kudriavzevii) | growth inhibition (GI) (Nakaseomyces glabratus) | growth inhibition (GI) (Aspergillus fumigatus) | growth inhibition (GI) (Candida albicans) | growth inhibition (GI) (Escherichia coli)
> 18.5: selectivity ratio [2] | selectivity ratio [4] | selectivity ratio [5] | selectivity ratio [6] | selectivity ratio [7] | selectivity ratio [8]

N=C(N)NCCC[C@H](NC(=O)[C@@H](N)Cc1c[nH]c(-c2ccc(-c3ccccc3)cc2)n1)C(=O)NCc1ccccc1
0.31 µg/mL: MFC (Cryptococcus neoformans) | MIC (Cryptococcus neoformans)
inactive: MBC (Staphylococcus aureus [1]) | MIC (Staphylococcus aureus [1]) | growth inhibition (GI) (Pichia kudriavzevii) | MBC (Staphylococcus aureus [3]) | MIC (Staphylococcus aureus [3]) | growth inhibition (GI) (Nakaseomyces glabratus) | growth inhibition (GI) (Aspergillus fumigatus) | growth inhibition (GI) (Candida albicans) | growth inhibition (GI) (Escherichia coli)
> 10 µg/mL: Activity (KB) | Activity (Vero) | Activity (SK-MEL) | Activity (SK-OV-3) | Activity (BT-549) | Activity (LLC-PK1)
> 50: selectivity ratio [2] | selectivity ratio [4] | selectivity ratio [5] | selectivity ratio [6] | selectivity ratio [7] | selectivity ratio [8]
Not Active: IC50 (Staphylococcus aureus [1])
0.2 µg/mL: IC50 (Cryptococcus neoformans)
12.8 µg/mL: IC50 (Staphylococcus aureus [3])

COC(=O)[C@H](CCCNC(=N)N)NC(=O)[C@@H](N)Cc1c[nH]c(-c2ccc(-c3ccccc3)cc2)n1
> 1.8: selectivity ratio [2] | selectivity ratio [4] | selectivity ratio [5] | selectivity ratio [6] | selectivity ratio [7] | selectivity ratio [8]
> 10 µg/mL: Activity (KB) | Activity (Vero) | Activity (SK-MEL) | Activity (SK-OV-3) | Activity (BT-549) | Activity (LLC-PK1)
5.49 µg/mL: IC50 (Cryptococcus neoformans)
10 µg/mL: MFC (Cryptococcus neoformans) | MIC (Cryptococcus neoformans)
inactive: growth inhibition (GI) (Pichia kudriavzevii) | growth inhibition (GI) (Nakaseomyces glabratus) | growth inhibition (GI) (Aspergillus fumigatus) | growth inhibition (GI) (Candida albicans) | growth inhibition (GI) (Escherichia coli)

N=C(N)NCCC[C@H](NC(=O)[C@@H](N)Cc1c[nH]c(-c2cccc3ccccc23)n1)C(=O)NCc1ccccc1
> 10 µg/mL: Activity (KB) | Activity (Vero) | Activity (SK-MEL) | Activity (SK-OV-3) | Activity (BT-549) | Activity (LLC-PK1)
1.25 µg/mL: MFC (Cryptococcus neoformans) | MIC (Cryptococcus neoformans)
> 16.1: selectivity ratio [2] | selectivity ratio [4] | selectivity ratio [5] | selectivity ratio [6] | selectivity ratio [7] | selectivity ratio [8]
inactive: growth inhibition (GI) (Pichia kudriavzevii) | growth inhibition (GI) (Nakaseomyces glabratus) | growth inhibition (GI) (Aspergillus fumigatus) | growth inhibition (GI) (Candida albicans) | growth inhibition (GI) (Escherichia coli)
0.62 µg/mL: IC50 (Cryptococcus neoformans)

CC(C)(C)OC(=O)N[C@@H](Cc1c[nH]c(-c2ccc(C(C)(C)C)cc2)n1)C(=O)N[C@@H](CCCNC(=N)N)C(=O)NCc1ccccc1
inactive: MBC (Staphylococcus aureus [1]) | growth inhibition (GI) (Pichia kudriavzevii) | MBC (Staphylococcus aureus [3]) | growth inhibition (GI) (Nakaseomyces glabratus) | growth inhibition (GI) (Aspergillus fumigatus) | growth inhibition (GI) (Candida albicans) | growth inhibition (GI) (Escherichia coli)
9.32 µg/mL: IC50 (Staphylococcus aureus [1]; [10])
> 4.1: selectivity ratio [2] | selectivity ratio [4] | selectivity ratio [5] | selectivity ratio [6] | selectivity ratio [7] | selectivity ratio [8]
> 10 µg/mL: Activity (KB) | Activity (Vero) | Activity (SK-MEL) | Activity (SK-OV-3) | Activity (BT-549) | Activity (LLC-PK1)
2.5 µg/mL: MFC (Cryptococcus neoformans) | MIC (Cryptococcus neoformans)
2.42 µg/mL: IC50 (Cryptococcus neoformans)
5.95 µg/mL: IC50 (Staphylococcus aureus [3])
10 µg/mL: MIC (Staphylococcus aureus [3])
20 µg/mL: MIC (Staphylococcus aureus [1]; [9])

Cc1ccc(-c2nc(C[C@H](NC(=O)[C@@H](N)Cc3c[nH]c4ccccc34)C(=O)NCc3ccccc3)c[nH]2)cc1
> 10 µg/mL: Activity (KB) | Activity (Vero) | Activity (SK-MEL) | Activity (SK-OV-3) | Activity (BT-549) | Activity (LLC-PK1)
7.84 µg/mL: IC50 (Cryptococcus neoformans)
inactive: growth inhibition (GI) (Pichia kudriavzevii) | growth inhibition (GI) (Nakaseomyces glabratus) | growth inhibition (GI) (Aspergillus fumigatus) | growth inhibition (GI) (Candida albicans) | growth inhibition (GI) (Escherichia coli)
> 1.3: selectivity ratio [2] | selectivity ratio [4] | selectivity ratio [5] | selectivity ratio [6] | selectivity ratio [7] | selectivity ratio [8]
20 µg/mL: MIC (Cryptococcus neoformans)
